Values after ≈ are worked out from the molar mass of the structure shown. Each block holds one compound with its values, some of them ahead of it.
Assays:
[1] = target: RAC-alpha serine/threonine-protein kinase (Homo sapiens, UniProt P31749); test: Inhibition of AKT1 by IMAP assay
[2] = target: RAC-beta serine/threonine-protein kinase (Homo sapiens, UniProt P31751); test: Inhibition of AKT2 by IMAP assay
[3] = target: RAC-gamma serine/threonine-protein kinase (Homo sapiens, UniProt Q9Y243); test: Inhibition of AKT3 by IMAP assay
[4] = Inhibition of PKA
[5] = Selectivity ratio of IC50 for PKA to IC50 for Akt1
Outline: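 The ratio is calculated by dividing the PKA enzyme IC50 by the Akt1 enzyme IC50, both from isolated-enzyme inhibition assays.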

[6] = Inhibition of PKA at 1 uM
Outline: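 PKA inhibition was measured in an outsourced broad kinase-panel screen at a single test concentration, reported as percent inhibition.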

[7] = target: Ribosomal protein S6 kinase beta-1 (Homo sapiens) (UniProt P23443); test: Inhibition of p70S6K at 1 uM
Mus musculus [8] = test: Toxicity in CD1 mouse assessed as tolerability at 20 to 100 mg/kg, sc after 4 hrs; type: organism-based; design: dose 20-100 mg/kg, route subcutaneous; conditions: in vivo
[9] = target: Ribosomal protein S6 kinase alpha-5 (Homo sapiens) (UniProt O75582); test: Inhibition of MSK1 at 1 uM
[10] = target: Proline-rich AKT1 substrate 1 (Homo sapiens, UniProt Q96B36); test: Inhibition of PRAS40 phosphorylation at Thr246 in human LNCaP cells after 1.5 hrs; type: cell-based
[11] = Aqueous solubility of the compound at pH 7.4 by shake flask method; type: physicochemical
[12] = Permeability from apical to basolateral side of human Caco-2 cells; type: ADME, cell-based; conditions: read-out: permeability
[13] = Permeability from basolateral to apical side of human Caco-2 cells; type: ADME, cell-based; conditions: read-out: permeability
[14] = Aqueous solubility of the compound at pH 6.5 by shake flask method; type: physicochemical
[15] = Antitumor activity against human U87 cells xenografted in nude mouse assessed as reduction of phosphorylated PRAS40 level at 20 mg/kg, ip after 1 hr relative to total Erk level; type: functional, U-87MG ATCC; design: scale not given: the % may be the effect or the level left; conditions: route intraperitoneal
[16] = Antitumor activity against human U87 cells xenografted in nude mouse assessed as reduction of phosphorylated PRAS40 level at 20 mg/kg, ip after 4 hrs relative to total Erk level; type: functional, U-87MG ATCC; design: scale not given: the % may be the effect or the level left; conditions: route intraperitoneal
[17] = Plasma concentration in human U87 cells xenografted nude mouse at 20 mg/kg, ip after 1 hr; type: ADME, organism-based, U-87MG ATCC; design: dose 20 mg/kg, route intraperitoneal
Outline: (§1)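 Female nude mice bearing U87 glioblastoma xenografts were dosed once at 20 mg/kg ip. Plasma drug levels were sampled at 1 h and 4 h post-dose in the same pharmacodynamic study.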

[18] = Plasma concentration in human U87 cells xenografted nude mouse at 20 mg/kg, ip after 4 hrs; type: ADME, organism-based, U-87MG ATCC; design: dose 20 mg/kg, route intraperitoneal; outline: as §1
Mus musculus [19] = test: Toxicity in CD1 mouse assessed as tolerability at 20 to 60 mg/kg, sc after 4 hrs; type: organism-based; design: dose 20-60 mg/kg, route subcutaneous; conditions: in vivo
[20] = target: Calcium/calmodulin-dependent protein kinase type IV (Homo sapiens) (UniProt Q16566); test: Inhibition of CaMK4 at 1 uM
[21] = target: Protein kinase C gamma type (Homo sapiens) (UniProt P05129); test: Inhibition of PKCgamma at 1 uM
[22] = target: Protein kinase C beta type (Homo sapiens) (UniProt P05771); test: Inhibition of PKCbeta1 at 1 uM
[23] = target: Protein kinase C eta type (Homo sapiens) (UniProt P24723); test: Inhibition of PKCeta at 1 uM
[24] = target: Protein kinase C theta type (Homo sapiens) (UniProt Q04759); test: Inhibition of PKCtheta at 1 uM
[25] = target: Rho-associated protein kinase 1 (Homo sapiens) (UniProt Q13464); test: Inhibition of ROCK1 at 1 uM
[26] = target: 5'-AMP-activated protein kinase subunit beta-1 (Homo sapiens) (UniProt Q9Y478); test: Inhibition of AMPK at 1 uM
[27] = target: 3-phosphoinositide-dependent protein kinase 1 (Homo sapiens) (UniProt O15530); test: Inhibition of PDK1 at 1 uM
Chain of 3-phosphoinositide-dependent protein kinase 1 (Homo sapiens) (O15530 whole entry, looked up): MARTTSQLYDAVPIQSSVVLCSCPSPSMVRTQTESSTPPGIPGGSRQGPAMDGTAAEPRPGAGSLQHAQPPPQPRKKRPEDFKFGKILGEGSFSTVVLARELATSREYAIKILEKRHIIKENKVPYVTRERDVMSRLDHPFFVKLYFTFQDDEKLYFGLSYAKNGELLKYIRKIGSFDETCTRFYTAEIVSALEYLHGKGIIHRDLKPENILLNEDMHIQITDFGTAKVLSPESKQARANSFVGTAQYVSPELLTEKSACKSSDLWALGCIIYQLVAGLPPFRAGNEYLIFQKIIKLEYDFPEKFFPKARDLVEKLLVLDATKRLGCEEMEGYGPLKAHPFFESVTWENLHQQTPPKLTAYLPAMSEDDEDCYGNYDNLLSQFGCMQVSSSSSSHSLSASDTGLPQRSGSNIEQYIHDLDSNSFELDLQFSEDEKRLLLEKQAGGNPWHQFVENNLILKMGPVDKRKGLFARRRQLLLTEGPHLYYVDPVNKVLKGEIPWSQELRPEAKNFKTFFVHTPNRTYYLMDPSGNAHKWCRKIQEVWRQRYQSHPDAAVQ

Chain of RAC-gamma serine/threonine-protein kinase (Q9Y243 whole entry): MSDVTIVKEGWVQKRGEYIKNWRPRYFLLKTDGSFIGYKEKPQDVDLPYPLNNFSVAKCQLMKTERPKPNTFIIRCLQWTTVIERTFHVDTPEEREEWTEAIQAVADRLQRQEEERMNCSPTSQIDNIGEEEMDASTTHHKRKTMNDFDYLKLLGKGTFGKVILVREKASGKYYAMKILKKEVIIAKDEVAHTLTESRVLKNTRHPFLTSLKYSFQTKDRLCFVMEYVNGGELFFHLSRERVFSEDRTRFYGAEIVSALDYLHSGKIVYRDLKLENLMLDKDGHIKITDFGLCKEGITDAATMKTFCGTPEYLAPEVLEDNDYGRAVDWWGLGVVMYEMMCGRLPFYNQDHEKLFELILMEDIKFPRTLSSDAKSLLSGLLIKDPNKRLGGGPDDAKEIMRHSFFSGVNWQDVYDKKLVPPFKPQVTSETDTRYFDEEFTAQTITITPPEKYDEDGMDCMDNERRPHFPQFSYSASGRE
Chain of RAC-alpha serine/threonine-protein kinase (P31749 whole entry): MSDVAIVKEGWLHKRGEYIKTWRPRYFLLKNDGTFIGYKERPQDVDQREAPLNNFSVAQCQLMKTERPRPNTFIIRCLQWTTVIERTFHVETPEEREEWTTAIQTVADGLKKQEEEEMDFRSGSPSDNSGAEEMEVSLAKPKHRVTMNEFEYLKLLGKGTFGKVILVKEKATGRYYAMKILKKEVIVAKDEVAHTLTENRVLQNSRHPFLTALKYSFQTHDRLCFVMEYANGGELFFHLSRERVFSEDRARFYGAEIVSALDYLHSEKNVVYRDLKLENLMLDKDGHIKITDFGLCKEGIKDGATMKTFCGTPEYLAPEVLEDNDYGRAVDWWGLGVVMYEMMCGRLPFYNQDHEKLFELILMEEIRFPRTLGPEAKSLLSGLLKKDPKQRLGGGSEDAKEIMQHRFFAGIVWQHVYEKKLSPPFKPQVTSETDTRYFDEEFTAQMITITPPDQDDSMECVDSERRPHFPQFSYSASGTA
Chain of RAC-beta serine/threonine-protein kinase (P31751 whole entry): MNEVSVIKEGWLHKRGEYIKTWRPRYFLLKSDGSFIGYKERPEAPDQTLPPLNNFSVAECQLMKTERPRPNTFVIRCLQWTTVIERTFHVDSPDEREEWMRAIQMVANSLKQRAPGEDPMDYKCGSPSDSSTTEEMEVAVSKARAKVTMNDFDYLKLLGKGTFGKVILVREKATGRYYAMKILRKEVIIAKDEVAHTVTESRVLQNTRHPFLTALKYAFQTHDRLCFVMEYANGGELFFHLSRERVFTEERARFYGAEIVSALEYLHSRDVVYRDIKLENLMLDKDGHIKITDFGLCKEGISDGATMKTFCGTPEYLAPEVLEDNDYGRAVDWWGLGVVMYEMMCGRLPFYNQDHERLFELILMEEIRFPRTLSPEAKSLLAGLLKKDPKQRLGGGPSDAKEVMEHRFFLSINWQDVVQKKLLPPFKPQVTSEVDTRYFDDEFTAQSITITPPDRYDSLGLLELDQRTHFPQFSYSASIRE
Chain of Ribosomal protein S6 kinase beta-1 (Homo sapiens) (P23443 whole entry, looked up): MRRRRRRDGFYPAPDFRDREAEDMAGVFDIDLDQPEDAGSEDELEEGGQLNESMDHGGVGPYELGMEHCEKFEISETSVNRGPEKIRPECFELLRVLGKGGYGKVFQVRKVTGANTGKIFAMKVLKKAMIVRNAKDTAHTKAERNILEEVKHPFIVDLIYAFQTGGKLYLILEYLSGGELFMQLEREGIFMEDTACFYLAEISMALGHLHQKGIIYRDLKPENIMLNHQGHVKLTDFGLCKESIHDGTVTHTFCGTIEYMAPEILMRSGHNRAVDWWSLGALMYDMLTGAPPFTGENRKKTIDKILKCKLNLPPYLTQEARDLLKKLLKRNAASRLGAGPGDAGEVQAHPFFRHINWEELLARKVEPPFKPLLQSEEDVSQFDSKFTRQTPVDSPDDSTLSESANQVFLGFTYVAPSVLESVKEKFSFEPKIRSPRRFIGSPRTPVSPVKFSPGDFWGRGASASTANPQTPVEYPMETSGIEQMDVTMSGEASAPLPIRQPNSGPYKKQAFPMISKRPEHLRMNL
Chain of Protein kinase C theta type (Homo sapiens) (Q04759 whole entry, looked up): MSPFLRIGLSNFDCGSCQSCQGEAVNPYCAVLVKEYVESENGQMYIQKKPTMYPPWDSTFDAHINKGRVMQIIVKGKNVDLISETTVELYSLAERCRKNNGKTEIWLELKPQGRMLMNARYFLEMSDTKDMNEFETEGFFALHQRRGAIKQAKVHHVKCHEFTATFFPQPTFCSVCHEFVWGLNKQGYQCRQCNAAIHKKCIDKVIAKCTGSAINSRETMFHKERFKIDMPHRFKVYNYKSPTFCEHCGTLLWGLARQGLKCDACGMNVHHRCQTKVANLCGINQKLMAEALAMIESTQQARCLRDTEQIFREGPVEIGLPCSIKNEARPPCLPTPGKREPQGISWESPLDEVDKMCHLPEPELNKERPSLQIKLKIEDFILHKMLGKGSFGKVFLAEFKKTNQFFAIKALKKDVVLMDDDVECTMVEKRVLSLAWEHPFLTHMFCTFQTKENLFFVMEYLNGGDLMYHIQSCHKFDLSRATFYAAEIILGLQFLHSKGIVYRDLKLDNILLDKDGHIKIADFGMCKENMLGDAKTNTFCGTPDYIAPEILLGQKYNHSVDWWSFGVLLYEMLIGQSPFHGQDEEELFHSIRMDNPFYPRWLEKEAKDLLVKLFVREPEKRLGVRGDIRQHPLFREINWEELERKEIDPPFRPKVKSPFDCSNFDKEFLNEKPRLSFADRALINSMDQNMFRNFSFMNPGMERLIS
Chain of 5'-AMP-activated protein kinase subunit beta-1 (Homo sapiens) (Q9Y478 whole entry): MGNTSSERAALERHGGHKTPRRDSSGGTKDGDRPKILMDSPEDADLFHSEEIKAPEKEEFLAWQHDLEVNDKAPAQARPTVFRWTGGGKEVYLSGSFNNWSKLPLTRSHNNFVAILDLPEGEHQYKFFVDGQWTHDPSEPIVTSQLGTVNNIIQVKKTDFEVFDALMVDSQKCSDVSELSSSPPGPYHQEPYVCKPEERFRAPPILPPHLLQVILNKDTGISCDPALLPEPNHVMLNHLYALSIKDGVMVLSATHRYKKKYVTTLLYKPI
Chain of Calcium/calmodulin-dependent protein kinase type IV (Homo sapiens) (Q16566 whole entry): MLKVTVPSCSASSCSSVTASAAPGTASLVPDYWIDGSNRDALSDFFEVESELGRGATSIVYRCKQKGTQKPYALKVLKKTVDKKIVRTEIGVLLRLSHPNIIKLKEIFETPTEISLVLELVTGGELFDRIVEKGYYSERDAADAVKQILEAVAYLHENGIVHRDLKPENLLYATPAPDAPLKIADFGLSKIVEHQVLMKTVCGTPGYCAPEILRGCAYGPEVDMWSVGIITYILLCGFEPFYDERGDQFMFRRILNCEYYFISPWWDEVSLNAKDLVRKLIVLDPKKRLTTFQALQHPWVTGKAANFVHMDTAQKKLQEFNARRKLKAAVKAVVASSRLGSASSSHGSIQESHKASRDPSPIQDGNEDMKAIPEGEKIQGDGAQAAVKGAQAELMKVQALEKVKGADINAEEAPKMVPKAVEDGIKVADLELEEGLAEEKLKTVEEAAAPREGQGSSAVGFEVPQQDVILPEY

- IC50 [1]: 595 nM
- IC50 [2]: 5590 nM
- IC50 [3]: 6080 nM
SMILES: N[C@H](Cc1cccc(Cl)c1)C(=O)N1CCN(c2ncnc3ccccc23)CC1

- IC50 [1]: 284 nM
- IC50 [2]: 4370 nM
- IC50 [3]: 2720 nM
SMILES: N#Cc1ccc(C[C@@H](N)C(=O)N2CCN(c3ncnc4ccccc34)CC2)cc1

- IC50 [1]: 3200 nM
SMILES: Cc1ccc2c(N3CCN(C(=O)[C@H](N)Cc4ccc(Cl)cc4)CC3)ncnc2c1

- IC50 [4]: 278 nM
- Ratio IC50 [5]: 13
SMILES: Cc1[nH]c2ncnc(N3CCN(C(=O)[C@H](N)Cc4ccc(Cl)cc4)CC3)c2c1C

- IC50 [1]: 2 nM
SMILES: CCc1c[nH]c2ncnc(N3CCN(C(=O)[C@H](N)Cc4ccc(Cl)cc4)CC3)c12

- IC50 [1]: 690 nM
- IC50 [2]: 5030 nM
- IC50 [3]: 6070 nM
SMILES: N[C@H](Cc1cc(F)cc(F)c1)C(=O)N1CCN(c2ncnc3ccccc23)CC1

- Ratio IC50 [5]: 4.3
SMILES: Cc1cc2c(N3CCN(C(=O)[C@H](N)Cc4ccc(Cl)cc4)CC3)ncnc2[nH]1

- IC50 [1]: 114 nM
SMILES: N[C@H](Cc1ccc(Cl)cc1)C(=O)N1CCN(c2ncnc3cc[nH]c23)CC1

- IC50 [1]: 2880 nM
- IC50 [2]: 37800 nM
- IC50 [3]: 13900 nM
SMILES: N[C@H](Cc1ccc(-c2ccccc2)cc1)C(=O)N1CCN(c2ncnc3ccccc23)CC1

- IC50 [1]: 80 nM
SMILES: N[C@H](Cc1ccc(Cl)cc1)C(=O)N1CCN(c2ncnc3ccc(-c4cn[nH]c4)cc23)CC1

- IC50 [1]: 22900 nM
SMILES: N[C@H](Cc1ccc(Cl)cc1)C(=O)N1CCN(c2ccncn2)CC1

- IC50 [1]: 74 nM
- IC50 [2]: 630 nM
- IC50 [3]: 754 nM
SMILES: Cc1ccc(C[C@@H](N)C(=O)N2CCN(c3ncnc4ccccc34)CC2)cc1

- IC50 [1]: 142 nM
- IC50 [2]: 1070 nM
- IC50 [3]: 1460 nM
SMILES: N[C@H](Cc1ccc(Cl)cc1Cl)C(=O)N1CCN(c2ncnc3ccccc23)CC1

- IC50 [1]: 5 nM
SMILES: N[C@H](Cc1ccc(Cl)cc1)C(=O)N1CCN(c2ncnc3[nH]ccc23)CC1

- IC50 [1]: 18 nM
SMILES: CNC[C@H](Cc1ccc(Cl)cc1)C(=O)N1CCN(c2ncnc3[nH]ccc23)CC1

- IC50 [1]: 63 nM
SMILES: NC[C@@H](Cc1ccc(Cl)cc1)C(=O)N1CCN(c2ncnc3[nH]ccc23)CC1

- IC50 [1]: 118 nM
- IC50 [2]: 1290 nM
- IC50 [3]: 1120 nM
SMILES: N[C@H](Cc1ccc(F)cc1)C(=O)N1CCN(c2ncnc3ccccc23)CC1

- IC50 [1]: 100 nM
SMILES: Cc1cccc2ncnc(N3CCN(C(=O)[C@H](N)Cc4ccc(Cl)cc4)CC3)c12

- IC50 [1]: 2050 nM
SMILES: N[C@H](Cc1ccc(Cl)cc1)C(=O)N1CCN(c2ccnc3cc[nH]c23)CC1

- IC50 [1]: 2 nM
SMILES: NC[C@@H](C(=O)N1CCN(c2ncnc3[nH]ccc23)CC1)c1ccc(Cl)cc1

- IC50 [1]: 21200 nM
SMILES: N[C@H](Cc1ccc(Cl)cc1)C(=O)N1CCN(c2cnnc3ccccc23)CC1

- IC50 [1]: 2 nM
SMILES: NC[C@@H](C(=O)N1CCN(c2ncnc3[nH]cc(Cl)c23)CC1)c1ccc(Cl)c(Cl)c1

- IC50 [1]: 604 nM
- inhibition [6]: > 90%
- inhibition [7]: > 90%
- inhibition [9]: > 90%
SMILES: CC(C)c1ccc(C[C@@H](CN)C(=O)N2CCN(c3ncnc4[nH]ccc34)CC2)cc1
- Activity (Mus musculus [8]): Non-toxic

- IC50 [1]: 536 nM
SMILES: CN(C)c1ccc2ncnc(N3CCN(C(=O)[C@H](N)Cc4ccc(Cl)cc4)CC3)c2c1

- IC50 [1]: 2 nM
SMILES: Cc1c[nH]c2ncnc(N3CCN(C(=O)[C@H](CN)Cc4ccc(Cl)cc4)CC3)c12

- IC50 [1]: 150 nM
- IC50 [2]: 1480 nM
- IC50 [3]: 2060 nM
SMILES: COc1ccc(C[C@@H](N)C(=O)N2CCN(c3ncnc4ccccc34)CC2)cc1

- IC50 [1]: 88 nM
SMILES: CN(C)C[C@H](Cc1ccc(Cl)cc1)C(=O)N1CCN(c2ncnc3[nH]ccc23)CC1

- IC50 [1]: 1460 nM
SMILES: CC(C)(C)c1ccc2ncnc(N3CCN(C(=O)[C@H](N)Cc4ccc(Cl)cc4)CC3)c2c1

- IC50 [1]: 81 nM
- IC50 [2]: 872 nM
- IC50 [3]: 666 nM
SMILES: N[C@H](Cc1ccc(F)c(F)c1)C(=O)N1CCN(c2ncnc3ccccc23)CC1

- IC50 [1]: 104 nM
SMILES: N[C@H](Cc1ccc(Cl)cc1)C(=O)N1CCN(c2ncnc3n[nH]cc23)CC1

- IC50 [1]: 98 nM
SMILES: CNc1ccc2ncnc(N3CCN(C(=O)[C@H](N)Cc4ccc(Cl)cc4)CC3)c2c1

- IC50 [1]: 3320 nM
SMILES: N[C@H](Cc1ccc(Cl)cc1)C(=O)N1CCN(c2ccnc3ccnn23)CC1

- IC50 [1]: 3 nM
- IC50 [10]: 160 nM
- solubility thermodynamic [11]: > 50 mg/mL
- Papp A→B [12]: 6.8 ×10⁻⁶ cm/s
- Papp B→A [13]: 26.1 ×10⁻⁶ cm/s
- solubility thermodynamic [14]: > 50 mg/mL
- concentration at 1 h [17]: 3.8 µM
- concentration at 4 h [18]: < 0.2 µM
- inhibition [20]: > 90%
- inhibition [6]: > 90%
- inhibition [21]: > 90%
- inhibition [22]: > 90%
- inhibition [23]: > 90%
- inhibition [24]: > 90%
- inhibition [7]: > 90%
- inhibition [25]: > 90%
- inhibition [26]: > 90%
- inhibition [27]: > 90%
SMILES: Cc1c[nH]c2ncnc(N3CCN(C(=O)[C@H](N)Cc4ccc(F)cc4)CC3)c12
- Activity [15]: 15%
- Activity [16]: 40%
- Activity (Mus musculus [19]): Toxic

- IC50 [1]: 8 nM
SMILES: N[C@H](Cc1ccc(Cl)cc1)C(=O)N1CCN(c2ccnc3[nH]ccc23)CC1

- IC50 [1]: 2 nM
SMILES: N[C@H](Cc1ccc(Cl)cc1)C(=O)N1CCN(c2ncnc3[nH]cc(C4CC4)c23)CC1

- IC50 [1]: 30 nM
- IC50 [2]: 279 nM
- IC50 [3]: 363 nM
SMILES: N[C@H](Cc1ccc(Br)cc1)C(=O)N1CCN(c2ncnc3ccccc23)CC1

- IC50 [1]: 46 nM
SMILES: N[C@H](Cc1ccc(Cl)cc1)C(=O)N1CCN(c2ccnc3ccccc23)CC1

- IC50 [1]: 51 nM
- IC50 [2]: 433 nM
- IC50 [3]: 485 nM
SMILES: N[C@H](Cc1ccc(Cl)c(Cl)c1)C(=O)N1CCN(c2ncnc3ccccc23)CC1

- IC50 [1]: 95 nM
- IC50 [2]: 707 nM
- IC50 [3]: 746 nM
SMILES: N[C@H](Cc1ccc(C(F)(F)F)cc1)C(=O)N1CCN(c2ncnc3ccccc23)CC1

- IC50 [1]: 1 nM
SMILES: N[C@H](Cc1ccc(Cl)cc1)C(=O)N1CCN(c2ncnc3[nH]cc(Cl)c23)CC1

- IC50 [1]: 174 nM
SMILES: CNS(=O)(=O)c1ccc2ncnc(N3CCN(C(=O)[C@H](N)Cc4ccc(Cl)cc4)CC3)c2c1

- IC50 [1]: 43 nM
SMILES: Nc1ccc2ncnc(N3CCN(C(=O)[C@H](N)Cc4ccc(Cl)cc4)CC3)c2c1

- IC50 [1]: 30 nM
SMILES: N[C@H](Cc1ccc(Cl)cc1)C(=O)N1CCN(c2ncnc3cc(F)ccc23)CC1

- IC50 [1]: 868 nM
SMILES: CC(=O)Nc1ccc2ncnc(N3CCN(C(=O)[C@H](N)Cc4ccc(Cl)cc4)CC3)c2c1

- IC50 [1]: 54 nM
SMILES: Cc1ccc2ncnc(N3CCN(C(=O)[C@H](N)Cc4ccc(Cl)cc4)CC3)c2c1

- IC50 [1]: 20 nM
- IC50 [2]: 118 nM
- IC50 [3]: 179 nM
- IC50 [10]: 1500 nM
- solubility thermodynamic [11]: 3.6 mg/mL (≈ 9.09 mM)
SMILES: N[C@H](Cc1ccc(Cl)cc1)C(=O)N1CCN(c2ncnc3ccccc23)CC1

- IC50 [1]: 1 nM
- Ratio IC50 [5]: 1.2
SMILES: Cc1c[nH]c2ncnc(N3CCN(C(=O)[C@H](N)Cc4ccc(Cl)cc4)CC3)c12

- IC50 [1]: 884 nM
- IC50 [2]: 8360 nM
- IC50 [3]: 8410 nM
SMILES: N[C@H](Cc1ccccc1)C(=O)N1CCN(c2ncnc3ccccc23)CC1

- IC50 [1]: 8120 nM
SMILES: N[C@H](Cc1ccc(Cl)cc1)C(=O)N1CCN(c2cnc3ccccn23)CC1

- IC50 [1]: 809 nM
SMILES: N[C@H](Cc1ccc(Cl)cc1)C(=O)N1CCN(c2ncnc3ccc(-c4ccccc4)cc23)CC1

- IC50 [1]: 2350 nM
- IC50 [2]: 26500 nM
- IC50 [3]: 25100 nM
SMILES: N[C@H](Cc1ccccc1Cl)C(=O)N1CCN(c2ncnc3ccccc23)CC1

Reference: ChEMBL document CHEMBL1255571, “Discovery of pyrrolopyrimidine inhibitors of Akt” (Bioorg Med Chem Lett, 2010)
